# ChEMBL document CHEMBL4689842, “EUbOPEN Chemogenomics Library wave 1” (2021)
# “And” between values parts separate entries of the source, which are not always exact repeats. Equal values may be shown once.
# System: U2OS
# Assay: Multiplex assay against U2OS
# Type: toxicity, cell-based
# Conditions: human
# Procedure, shortened: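 With compound added, live cells were imaged on a CQ1 microscope at 37°C and 5% CO2; staining with Hoechst33342, BioTracker Green Microtubule Cytoskeleton Dye, MitoTracker Red and Annexin V Alexa Fluor 680 had been done at seeding. The CellPathfinder machine-learning gating scheme split cells into Hoechst high-intensity objects or normal cells, normal cells into healthy, pyknosed or fragmented nuclei, and pyknosed cells into mitotic or apoptotic. The tubulin, mitochondrial-mass and membrane-permeability phenotypes are per cents of healthy-nucleus cells.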
# [1] = 12 h, 1 µM, compound concentration 1 uM, replicate 1
# [2] = 12 h, 1 µM, compound concentration 1 uM, replicate 2
# [3] = 12 h, 10 µM, compound concentration 10 uM, replicate 1
# [4] = 12 h, 10 µM, compound concentration 10 uM, replicate 2
# [5] = 24 h, 1 µM, compound concentration 1 uM, replicate 1
# [6] = 24 h, 1 µM, compound concentration 1 uM, replicate 2
# [7] = 24 h, 10 µM, compound concentration 10 uM, replicate 1
# [8] = 24 h, 10 µM, compound concentration 10 uM, replicate 2
# [9] = 48 h, 1 µM, compound concentration 1 uM, replicate 1
# [10] = 48 h, 1 µM, compound concentration 1 uM, replicate 2
# [11] = 48 h, 10 µM, compound concentration 10 uM, replicate 1
# [12] = 48 h, 10 µM, compound concentration 10 uM, replicate 2
smiles,measurement,setting,value
C[C@@H](NCCCc1cccc(C(F)(F)F)c1)c1cccc2ccccc12.Cl [CINACALCET HYDROCHLORIDE],Population Fragmented Nuclei (%),[1],6%
same,Population Healthy Nuclei (%),[1],79%
same,Population Hoechst High Intensity Objects (%),[1],5%
same,Population Membrane Permeable-Phenotype (%),[1],4%
same,Population Mitochondria Different-Phenotype (%),[1],30%
same,Population Normal (%),[1],94%
same,Population Pyknosed Nuclei (%),[1],13%
same,Population Tubulin-Different-Phenotype (%),[1],40%
same,Total Cell Count,[1],184
same,Population Apoptotic (%),[2],33%
same,Population Fragmented Nuclei (%),[2],10%
same,Population Healthy Nuclei (%),[2],76%
same,Population Hoechst High Intensity Objects (%),[2],9%
same,Population Membrane Permeable-Phenotype (%),[2],11%
same,Population Mitochondria Different-Phenotype (%),[2],22%
same,Population Mitotic Cells (%),[2],66%
same,Population Normal (%),[2],90%
same,Population Pyknosed Nuclei (%),[2],12%
same,Population Tubulin-Different-Phenotype (%),[2],36%
same,Total Cell Count,[2],52
same,Population Apoptotic (%),[3],41%
same,Population Fragmented Nuclei (%),[3],14%
same,Population Healthy Nuclei (%),[3],60%
same,Population Hoechst High Intensity Objects (%),[3],9%
same,Population Membrane Permeable-Phenotype (%),[3],22%
same,Population Mitotic Cells (%),[3],58%
same,Population Normal (%),[3],90%
same,Population Pyknosed Nuclei (%),[3],24%
same,Population Tubulin-Different-Phenotype (%),[3],98%
same,Total Cell Count,[3],155
same,Population Apoptotic (%),[4],88%
same,Population Fragmented Nuclei (%),[4],20%
same,Population Healthy Nuclei (%),[4],23%
same,Population Hoechst High Intensity Objects (%),[4],7%
same,Population Membrane Permeable-Phenotype (%),[4],33%
same,Population Mitochondria Different-Phenotype (%),[4],93%
same,Population Mitotic Cells (%),[4],11%
same,Population Normal (%),[4],92%
same,Population Pyknosed Nuclei (%),[4],55%
same,Population Tubulin-Different-Phenotype (%),[4],93%
same,Total Cell Count,[4],68
same,Population Apoptotic (%),[5],29%
same,Population Fragmented Nuclei (%),[5],5%
same,Population Healthy Nuclei (%),[5],82%
same,Population Hoechst High Intensity Objects (%),[5],3%
same,Population Membrane Permeable-Phenotype (%),[5],4%
same,Population Mitochondria Different-Phenotype (%),[5],20%
same,Population Mitotic Cells (%),[5],70%
same,Population Normal (%),[5],96%
same,Population Pyknosed Nuclei (%),[5],12%
same,Population Tubulin-Different-Phenotype (%),[5],20%
same,Total Cell Count,[5],205
same,Population Apoptotic (%),[6],36%
same,Population Fragmented Nuclei (%),[6],8%
same,Population Healthy Nuclei (%),[6],69%
same,Population Hoechst High Intensity Objects (%),[6],7%
same,Population Membrane Permeable-Phenotype (%),[6],5%
same,Population Mitochondria Different-Phenotype (%),[6],26%
same,Population Mitotic Cells (%),[6],63%
same,Population Normal (%),[6],92%
same,Population Pyknosed Nuclei (%),[6],22%
same,Population Tubulin-Different-Phenotype (%),[6],17%
same,Total Cell Count,[6],53
same,Population Apoptotic (%),[7],72%
same,Population Fragmented Nuclei (%),[7],14%
same,Population Healthy Nuclei (%),[7],51%
same,Population Hoechst High Intensity Objects (%),[7],6%
same,Population Membrane Permeable-Phenotype (%),[7],46%
same,Population Mitochondria Different-Phenotype (%),[7],97%
same,Population Mitotic Cells (%),[7],28%
same,Population Normal (%),[7],93%
same,Population Pyknosed Nuclei (%),[7],34%
same,Population Tubulin-Different-Phenotype (%),[7],100%
same,Total Cell Count,[7],157
same,Population Apoptotic (%),[8],92%
same,Population Fragmented Nuclei (%),[8],15%
same,Population Healthy Nuclei (%),[8],32%
same,Population Hoechst High Intensity Objects (%),[8],24%
same,Population Membrane Permeable-Phenotype (%),[8],52%
same,Population Mitochondria Different-Phenotype (%),[8],88%
same,Population Mitotic Cells (%),[8],7%
same,Population Normal (%),[8],75%
same,Population Pyknosed Nuclei (%),[8],51%
same,Population Tubulin-Different-Phenotype (%),[8],82%
same,Total Cell Count,[8],69
same,Population Apoptotic (%),[9],38%
same,Population Fragmented Nuclei (%),[9],8%
same,Population Healthy Nuclei (%),[9],80%
same,Population Hoechst High Intensity Objects (%),[9],2%
same,Population Membrane Permeable-Phenotype (%),[9],3%
same,Population Mitochondria Different-Phenotype (%),[9],11%
same,Population Mitotic Cells (%),[9],61%
same,Population Normal (%),[9],97%
same,Population Pyknosed Nuclei (%),[9],11%
same,Population Tubulin-Different-Phenotype (%),[9],16%
same,Total Cell Count,[9],293
same,Population Apoptotic (%),[10],54%
same,Population Fragmented Nuclei (%),[10],14%
same,Population Healthy Nuclei (%),[10],70%
same,Population Hoechst High Intensity Objects (%),[10],6%
same,Population Membrane Permeable-Phenotype (%),[10],8%
same,Population Mitochondria Different-Phenotype (%),[10],18%
same,Population Mitotic Cells (%),[10],45%
same,Population Normal (%),[10],93%
same,Population Pyknosed Nuclei (%),[10],15%
same,Population Tubulin-Different-Phenotype (%),[10],12%
same,Total Cell Count,[10],75
same,Population Apoptotic (%),[11],70%
same,Population Fragmented Nuclei (%),[11],26%
same,Population Healthy Nuclei (%),[11],33%
same,Population Hoechst High Intensity Objects (%),[11],7%
same,Population Membrane Permeable-Phenotype (%),[11],58%
same,Population Mitochondria Different-Phenotype (%),[11],96%
same,Population Mitotic Cells (%),[11],29%
same,Population Normal (%),[11],92%
same,Population Pyknosed Nuclei (%),[11],39%
same,Population Tubulin-Different-Phenotype (%),[11],98%
same,Total Cell Count,[11],176
same,Population Apoptotic (%),[12],91%
same,Population Fragmented Nuclei (%),[12],18%
same,Population Healthy Nuclei (%),[12],35%
same,Population Hoechst High Intensity Objects (%),[12],22%
same,Population Membrane Permeable-Phenotype (%),[12],78%
same,Population Mitochondria Different-Phenotype (%),[12],89%
same,Population Mitotic Cells (%),[12],8%
same,Population Normal (%),[12],77%
same,Population Pyknosed Nuclei (%),[12],45%
same,Population Tubulin-Different-Phenotype (%),[12],94%
same,Total Cell Count,[12],68
Cc1nc(Nc2n[nH]c3c2CN(C(=O)N[C@H](CN(C)C)c2ccccc2)C3(C)C)c2sccc2n1 [PF-03758309],Population Apoptotic (%),[1],47%
same,Population Fragmented Nuclei (%),[1],9%
same,Population Healthy Nuclei (%),[1],79%
same,Population Hoechst High Intensity Objects (%),[1],2%
same,Population Membrane Permeable-Phenotype (%),[1],9%
same,Population Mitochondria Different-Phenotype (%),[1],21%
same,Population Mitotic Cells (%),[1],52%
same,Population Normal (%),[1],97%
same,Population Pyknosed Nuclei (%),[1],11%
same,Population Tubulin-Different-Phenotype (%),[1],21%
same,Total Cell Count,[1],234
same,Population Apoptotic (%),[2],20%
same,Population Fragmented Nuclei (%),[2],10%
same,Population Healthy Nuclei (%),[2],78%
same,Population Hoechst High Intensity Objects (%),[2],15%
same,Population Membrane Permeable-Phenotype (%),[2],5%
same,Population Mitochondria Different-Phenotype (%),[2],18%
same,Population Mitotic Cells (%),[2],80%
same,Population Normal (%),[2],84%
same,Population Pyknosed Nuclei (%),[2],10%
same,Population Tubulin-Different-Phenotype (%),[2],24%
same,Total Cell Count,[2],118
same,Population Apoptotic (%),[3],53%
same,Population Fragmented Nuclei (%),[3],16%
same,Population Healthy Nuclei (%),[3],54%
same,Population Hoechst High Intensity Objects (%),[3],3%
same,Population Membrane Permeable-Phenotype (%),[3],18%
same,Population Mitochondria Different-Phenotype (%),[3],37%
same,Population Mitotic Cells (%),[3],46%
same,Population Normal (%),[3],97%
same,Population Pyknosed Nuclei (%),[3],28%
same,Population Tubulin-Different-Phenotype (%),[3],75%
same,Total Cell Count,[3],173
same,Population Apoptotic (%),[4],75%
same,Population Fragmented Nuclei (%),[4],20%
same,Population Healthy Nuclei (%),[4],63%
same,Population Hoechst High Intensity Objects (%),[4],18%
same,Population Membrane Permeable-Phenotype (%),[4],12%
same,Population Mitochondria Different-Phenotype (%),[4],59%
same,Population Mitotic Cells (%),[4],25%
same,Population Normal (%),[4],81%
same,Population Pyknosed Nuclei (%),[4],16%
same,Population Tubulin-Different-Phenotype (%),[4],85%
same,Total Cell Count,[4],112
same,Population Apoptotic (%),[5],58%
same,Population Fragmented Nuclei (%),[5],11%
same,Population Healthy Nuclei (%),[5],80%
same,Population Hoechst High Intensity Objects (%),[5],3%
same,Population Membrane Permeable-Phenotype (%),[5],17%
same,Population Mitochondria Different-Phenotype (%),[5],19%
same,Population Mitotic Cells (%),[5],41%
same,Population Normal (%),[5],96%
same,Population Pyknosed Nuclei (%),[5],8%
same,Population Tubulin-Different-Phenotype (%),[5],25%
same,Total Cell Count,[5],292
same,Population Apoptotic (%),[6],38%
same,Population Fragmented Nuclei (%),[6],16%
same,Population Healthy Nuclei (%),[6],71%
same,Population Hoechst High Intensity Objects (%),[6],13%
same,Population Membrane Permeable-Phenotype (%),[6],12%
same,Population Mitochondria Different-Phenotype (%),[6],29%
same,Population Mitotic Cells (%),[6],61%
same,Population Normal (%),[6],86%
same,Population Pyknosed Nuclei (%),[6],12%
same,Population Tubulin-Different-Phenotype (%),[6],33%
same,Total Cell Count,[6],121
same,Population Apoptotic (%),[7],78%
same,Population Fragmented Nuclei (%),[7],25%
same,Population Healthy Nuclei (%),[7],38%
same,Population Hoechst High Intensity Objects (%),[7],12%
same,Population Membrane Permeable-Phenotype (%),[7],44%
same,Population Mitochondria Different-Phenotype (%),[7],64%
same,Population Mitotic Cells (%),[7],21%
same,Population Normal (%),[7],88%
same,Population Pyknosed Nuclei (%),[7],36%
same,Population Tubulin-Different-Phenotype (%),[7],88%
same,Total Cell Count,[7],202
same,Population Apoptotic (%),[8],85%
same,Population Fragmented Nuclei (%),[8],19%
same,Population Healthy Nuclei (%),[8],50%
same,Population Hoechst High Intensity Objects (%),[8],25%
same,Population Membrane Permeable-Phenotype (%),[8],38%
same,Population Mitochondria Different-Phenotype (%),[8],82%
same,Population Mitotic Cells (%),[8],14%
same,Population Normal (%),[8],74%
same,Population Pyknosed Nuclei (%),[8],30%
same,Population Tubulin-Different-Phenotype (%),[8],82%
same,Total Cell Count,[8],121
CN(C)c1ncnc(-c2ccc3nc(Nc4cc(CN5CCN(C(=O)CC(F)(F)F)CC5)ccn4)[nH]c3c2)c1Cl [BAY-440],Population Apoptotic (%),[3],23%
same,Population Fragmented Nuclei (%),[3],5%
same,Population Healthy Nuclei (%),[3],88% and 91%
same,Population Hoechst High Intensity Objects (%),[3],3% and 1%
same,Population Mitochondria Different-Phenotype (%),[3],32% and 17%
same,Population Mitotic Cells (%),[3],76%
same,Population Normal (%),[3],96% and 98%
same,Population Pyknosed Nuclei (%),[3],6% and 3%
same,Total Cell Count,[3],204 and 178
same,Population Fragmented Nuclei (%),[4],10% and 7%
same,Population Healthy Nuclei (%),[4],83% and 90%
same,Population Hoechst High Intensity Objects (%),[4],8%
same,Population Mitochondria Different-Phenotype (%),[4],38% and 19%
same,Population Mitotic Cells (%),[4],66% and 100%
same,Population Normal (%),[4],91%
same,Population Pyknosed Nuclei (%),[4],1%
same,Total Cell Count,[4],103 and 116
same,Population Apoptotic (%),[7],37% and 26%
same,Population Fragmented Nuclei (%),[7],7% and 2%
same,Population Healthy Nuclei (%),[7],81% and 89%
same,Population Hoechst High Intensity Objects (%),[7],3% and 2%
same,Population Mitotic Cells (%),[7],62% and 73%
same,Population Normal (%),[7],96% and 97%
same,Population Pyknosed Nuclei (%),[7],8%
same,Total Cell Count,[7],221 and 230
same,Population Fragmented Nuclei (%),[8],8% and 3%
same,Population Healthy Nuclei (%),[8],79% and 95%
same,Population Hoechst High Intensity Objects (%),[8],6% and 8%
same,Population Mitochondria Different-Phenotype (%),[8],50% and 33%
same,Population Mitotic Cells (%),[8],50% and 100%
same,Population Normal (%),[8],93% and 91%
same,Population Pyknosed Nuclei (%),[8],11% and 1%
same,Total Cell Count,[8],108 and 135
